Measured values as given in ChEMBL document CHEMBL1799956, “Convergent synthesis and biological evaluation of 2-amino-4-(3',4',5'-trimethoxyphenyl)-5-aryl thiazoles as microtubule targeting agents” (J Med Chem, 2011).
The source made the active and inactive calls.

Assays:
A549 [1] = assay: Antiproliferative activity against human A549 cells assessed as growth inhibition after 72 hrs by MTT assay; type: functional, cell-based; details: A549, 72 h
HL-60 = assay: Antiproliferative activity against human HL60 cells assessed as growth inhibition after 72 hrs by MTT assay; type: functional, cell-based; details: HL-60, 72 h
Jurkat [2] = assay: Antiproliferative activity against human Jurkat cells assessed as growth inhibition after 72 hrs by MTT assay; type: functional, cell-based
LoVo [3] = assay: Antiproliferative activity against human LoVo cells assessed as growth inhibition after 72 hrs by MTT assay; type: functional, cell-based
[4] = Antiproliferative activity against human taxol-resistant A549-T12 cells assessed as growth inhibition after 72 hrs by MTT assay; type: functional, cell-based; details: A549, 72 h
Bos taurus = species on record: Bos taurus; assay: Displacement of [3H]colchicine from bovine brain tubulin at 5 uM
Method in brief: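 [3H]colchicine binding inhibition with tubulin at 1 μM, [3H]colchicine at 5 μM and test compound at 5 μM.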

Tubulin (Homo sapiens) [5] = biological target: T1, Tubulin (Homo sapiens) (UniProt P68371+Q9H4B7+P0DPH7+P68366+Q13509+Q71U36+P04350+Q3ZCM7+P07437+P68363+Q9BQE3+Q6PEY2+Q13885+Q9BVA1+Q9BUF5); assay: Induction of microtubule disassembly in human HeLa cells assessed as complete loss of microtubules at 100 nM after 24 hrs using DAPI-staining by fluorescence microscopy; type: cell-based
Method in brief: (§1)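 HeLa cells were exposed to 10 or 100 nM compound for 24 or 48 h, then fixed. Microtubules were stained with FITC-conjugated anti-β-tubulin antibody and imaged by confocal/fluorescence microscopy at 60× magnification.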

Tubulin (Homo sapiens) [6] = biological target: T1, Tubulin (Homo sapiens); assay: Induction of microtubule disassembly in human HeLa cells assessed as complete loss of microtubules at 100 nM after 48 hrs using DAPI-staining by fluorescence microscopy; type: cell-based; method in brief: as §1
HeLa [7] = assay: Induction of morphological changes in human HeLa cells assessed as appearance of giant interphase with multiple nuclei of different sizes at 100 nM after 24 hrs using phalloidintetramethylrhodamine B isothiocyanate staining by microscopy; type: functional, cell-based
Method in brief: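 HeLa cells were incubated with compound for 24 h. F-actin was stained with a phalloidin–tetramethylrhodamine B isothiocyanate conjugate and nuclei were counterstained with DAPI. Cells were then examined by fluorescence microscopy.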

HeLa [8] = assay: Cell cycle arrest in human HeLa cells assessed as increase of cell population at G2/M phase after 24 hrs using propidium iodide staining by flow cytometry; type: functional, cell-based
Jurkat [9] = assay: Cell cycle arrest in human Jurkat cells assessed as increase of cell population at G2/M phase after 24 hrs using propidium iodide staining by flow cytometry; type: functional, cell-based
HeLa [10] = assay: Cell cycle arrest in human HeLa cells assessed as decrease of cell population at G1 phase at 1 to 100 nM after 24 hrs using propidium iodide staining by flow cytometry; type: functional, cell-based
Jurkat [11] = assay: Cell cycle arrest in human Jurkat cells assessed as decrease of cell population at S phase at 100 nM after 24 hrs using propidium iodide staining by flow cytometry; type: functional, cell-based
Jurkat [12] = assay: Cell cycle arrest in human Jurkat cells assessed as decrease of cell population at G1 phase at 1 to 100 nM after 48 hrs using propidium iodide staining by flow cytometry; type: functional, cell-based
HeLa [13] = assay: Induction of cell cycle arrest at G2/M phase in human HeLa cells assessed as increase in cyclin B1 expression after 24 to 48 hrs by Western blot analysis; type: functional, cell-based
Method in brief: (§2)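 Immunoblot of HeLa lysates after 24 or 48 h of compound treatment at the indicated concentrations. Probed for cyclin B1, p-Cdc2 Y15 and Cdc25c. Slower-migrating Cdc25c bands were taken as a change in phosphorylation.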

HeLa [14] = assay: Induction of cell cycle arrest at G2/M phase in human HeLa cells assessed as increase in cyclin B1 expression at 10 to 100 nM by Western blot analysis; type: functional, cell-based; details: TDE = time-dependent effect; method in brief: as §2
HeLa [15] = assay: Induction of cell cycle arrest at G2/M phase in human HeLa cells assessed as decrease in phosphorylated Cdc2(Y15) expression at 10 to 100 nM after 48 hrs by Western blot analysis; type: functional, cell-based; method in brief: as §2
HeLa [16] = assay: Induction of apoptosis in human HeLa cells assessed as decrease in Bcl2 expression at […] after 24 hrs by Western blot analysis; type: functional, cell-based
Method in brief: (§3)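 Treated HeLa whole-cell lysates separated by SDS-PAGE and immunoblotted for PARP cleavage, Bcl-2, Bax, pro-caspase-9 and pro-caspase-2.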

HeLa [17] = assay: Induction of apoptosis in human HeLa cells assessed as decrease in Bcl2 expression at […] after 48 hrs by Western blot analysis; type: functional, cell-based; method in brief: as §3
HeLa [18] = assay: Induction of apoptosis in human HeLa cells assessed as DNA condensation at 100 uM after 24 to 48 hrs using Giemsa's staining by microscopic analysis; type: functional, cell-based
Method in brief: (§4)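 HeLa treated 48 h, Giemsa stained and examined by light microscopy at 60× magnification.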

HeLa [19] = assay: Induction of apoptosis in human HeLa cells assessed as formation of large cells at 10 uM after 24 to 48 hrs using Giemsa's staining by microscopic analysis; type: functional, cell-based; method in brief: as §4
Jurkat [20] = assay: Induction of apoptosis in human Jurkat cells assessed as multinucleation at 100 uM after 24 to 48 hrs using Giemsa's staining by microscopic analysis; type: functional, cell-based
Method in brief: (§5)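 Giemsa staining, then light-microscope examination of cell morphology. HeLa and Jurkat cells were exposed to compound for 24 and 48 h. Magnification 60×.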

Jurkat [21] = assay: Induction of apoptosis in human Jurkat cells assessed as formation of large cytoplasmic vacuoles at 100 uM after 24 to 48 hrs using Giemsa's staining by microscopic analysis; type: functional, cell-based; method in brief: as §5
HeLa [22] = assay: Induction of apoptosis in human HeLa cells assessed as reduction in p53 expression at […] after 24 hrs by Western blot analysis; type: functional, cell-based
Method in brief: (§6)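 Western blot of HeLa whole-cell lysates, separated by SDS-PAGE and probed with antibodies to p-γH2AX Ser139, p53 and p21waf/cip1. Cells were treated at the indicated concentrations for 24 or 48 h.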

HeLa [23] = assay: Induction of apoptosis in human HeLa cells assessed as reduction in p53 expression at […] after 48 hrs by Western blot analysis; type: functional, cell-based; method in brief: as §6
HeLa [24] = assay: Induction of apoptosis in human HeLa cells assessed as reduction in p21 expression at […] after 48 hrs by Western blot analysis; type: functional, cell-based; method in brief: as §6
LoVo [25] = assay: Fold resistance, ratio of IC50 for human doxorubicin-resistant LoVo cells overexpressing P-gp to IC50 for human LoVo cells; type: functional
Method in brief: (§7)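 Fold resistance taken as the ratio of IC50 in the resistant line to IC50 in the parental line, each IC50 from dose-response curves of at least three independent experiments.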

CCRF-CEM = assay: Fold resistance, ratio of IC50 for human vinblastine-resistant CEM/VBL100 cells overexpressing P-gp to IC50 for human CEM cells; type: functional; method in brief: as §7
A549 [26] = assay: Fold resistance, ratio of IC50 for human taxol-resistant A549-T12 cells to IC50 for human A549 cells; type: functional
HeLa [27] = assay: Induction of apoptosis in human HeLa cells assessed activation of caspase 9 at 10 to 100 nM after 48 hrs by Western blot analysis
HeLa [28] = assay: Induction of apoptosis in human HeLa cells assessed as reduction in p21 expression at 10 to 100 nM after 24 hrs by Western blot analysis

CCOc1ccc(-c2sc(N)nc2-c2cc(OC)c(OC)c(OC)c2)cc1
0.7 nM: IC50 (LoVo [3])
inactive: Activity (HeLa [16]) | Activity (HeLa [22]) | Activity (HeLa [27])
0.9 nM: IC50 (HL-60)
2.2: Ratio IC50 (A549 [26])
0.14 nM: IC50 (Jurkat [2])
0.2 nM: IC50 [4]
0.9: Ratio IC50 (LoVo [25]) | Ratio IC50 (CCRF-CEM)
95%: inhibition (Bos taurus)
0.09 nM: IC50 (A549 [1])
active: Activity (Tubulin (Homo sapiens) [5]) | Activity (Tubulin (Homo sapiens) [6]) | Activity (HeLa [7]) | Activity (HeLa [8]) Dose-dependent effect | Activity (Jurkat [9]) Dose-dependent effect | Activity (HeLa [10]) | Activity (Jurkat [11]) | Activity (Jurkat [12]) | Activity (HeLa [13]) Dose-dependent effect | Activity (HeLa [14]) tde | Activity (HeLa [15]) | Activity (HeLa [17]) | Activity (HeLa [18]) | Activity (HeLa [19]) | Activity (Jurkat [20]) | Activity (Jurkat [21]) | Activity (HeLa [23]) | Activity (HeLa [24]) | Activity (HeLa [28])
